# Reference: ChEMBL document CHEMBL4145656, “Additional Insights into Hypericum perforatum Content: Isolation, Total Synthesis, and Absolute Configuration of Hyperbiphenyls A and B from Immunomodulatory Root Extracts” (J Nat Prod, 2018)
# Activity calls are given as the source filed them. The calls are words filed in the database; no cut-off is given here.
# What was measured:
# HUVEC [1] = test: Immunomodulatory activity in HUVEC assessed as inhibition of IFNgamma-induced HLA-E expression at 10 uM pretreated for 1 hr followed by IFNgamma stimulation and measured after 48 hrs by immunostaining based flow cytometry relative to control; format: functional
# Method in brief: (§1)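 Endothelial cells were stimulated with IFNγ to upregulate MHC class II and HLA-E in the presence of test agent at 10 μM. Surface expression was measured by flow cytometry.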
# HUVEC [2] = test: Immunomodulatory activity in HUVEC assessed as inhibition of IFNgamma-induced MHC-1 expression at 10 uM pretreated for 1 hr followed by IFNgamma stimulation and measured after 48 hrs by immunostaining based flow cytometry relative to control; format: functional
# Method in brief: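 Cultured vascular endothelial cells were stimulated with IFNγ to upregulate MHC molecules (MHC class I, class II, HLA-E) in the presence of the test compound at 10 μM. Surface expression of MHC was then quantified by flow cytometry.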
# HUVEC [3] = test: Immunomodulatory activity in HUVEC assessed as inhibition of IFNgamma-induced HLA-DR expression at 10 uM pretreated for 1 hr followed by IFNgamma stimulation and measured after 48 hrs by immunostaining based flow cytometry relative to control; format: functional; method in brief: as §1
# HUVEC [4] = test: Immunomodulatory activity in HUVEC assessed as inhibition of IFNgamma-induced MICA expression at 10 uM pretreated for 1 hr followed by IFNgamma stimulation and measured after 48 hrs by immunostaining based flow cytometry relative to control; format: functional
# HUVEC [5] = test: Immunomodulatory activity in HUVEC assessed as inhibition of TNFalpha-induced VCAM1 expression at 5 to 50 uM measured by ELISA relative to control; format: functional, Homo sapiens
# Method in brief: (§2)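 Cell-based ELISA on cultured vascular endothelial cells quantifying surface molecules. Cells were stimulated with TNF to induce VCAM-1 and MICA, or with IFNγ to induce MHC class I. Test agents were present at 5, 25 and 50 μM.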
# HUVEC [6] = test: Effect on MHC-1 expression in HUVEC at 10 uM measured after 1 hr by immunostaining based flow cytometry; format: ADME, cell-based; details: human
# HUVEC [7] = test: Reduction in basal MICA expression in HUVEC at 10 uM measured after 1 hr by immunostaining based flow cytometry; format: ADME, cell-based; parameters: scale not given: the % may be the effect or the level left; details: human
# HUVEC [8] = test: Effect on HLA-DR expression in HUVEC at 10 uM measured after 1 hr by immunostaining based flow cytometry; format: ADME, cell-based; details: human
# HUVEC [9] = test: Immunomodulatory activity in HUVEC assessed as inhibition of IFNgamma-induced MHC1 expression at 5 to 50 uM measured by ELISA relative to control; format: functional, Homo sapiens; method in brief: as §2
# HUVEC [10] = test: Immunomodulatory activity in HUVEC assessed as inhibition of TNFalpha-induced MICA expression at 5 to 50 uM measured by ELISA relative to control; format: functional, Homo sapiens; method in brief: as §2
# HUVEC [11] = test: Effect on HLA-E expression in HUVEC at 10 uM measured after 1 hr by immunostaining based flow cytometry; format: ADME, cell-based; details: human
Structure (SMILES),Activity (HUVEC [1]; Homo sapiens),Activity (HUVEC [2]; Homo sapiens),Activity (HUVEC [3]; Homo sapiens),Activity (HUVEC [4]; Homo sapiens),also measured
COc1cc(-c2ccccc2)cc2c1C[C@@H](C(C)(C)O)O2,inactive,inactive,inactive,inactive,–
COc1cc(C2Oc3c(OC)cc4c(=O)c5ccccc5oc4c3OC2CO)ccc1O (configuration not stated),inactive,inactive,inactive,inactive,–
COc1c(O)ccc2c(=O)c3c(O)cc4c(c3oc12)C(C)(C)C(C)O4 (configuration not stated),–,–,–,–,inhibition (INH) (HUVEC [5]): >50%; Activity (HUVEC [6]): Non-Toxic; Activity (HUVEC [1]): 40%; Activity (HUVEC [7]): 25%; Activity (HUVEC [8]): Non-Toxic; inhibition (INH) (HUVEC [9]): 10 - 25%; inhibition (INH) (HUVEC [10]): <10%; Activity (HUVEC [11]): Non-Toxic; Activity (HUVEC [3]): 25%; Activity (HUVEC [4]): 24%
COc1cc(-c2ccccc2)cc2c1C[C@H](O)C(C)(C)O2,inactive,inactive,inactive,inactive,–
COc1cc2oc3cc(O)cc(O)c3c(=O)c2c2c1OC(C)(C)C=C2,inactive,inactive,inactive,inactive,–
O.O=P(O)(O)C(O)(Cn1ccnc1)P(=O)(O)O [ZOLEDRONIC ACID],–,–,–,–,Activity (HUVEC [2]): 67%
